Data published in ChEMBL document CHEMBL1142294, “Design and synthesis of benzo-lipoxin A4 analogs with enhanced stability and potent anti-inflammatory properties” (Bioorg Med Chem Lett, 2008).

Legend:
[1] = Stability assessed as rate of NADH formation in presence of eicosanoid oxido-reductase; type: ADME
Procedure, shortened: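 Compound at ~15 μM incubated with 50 ng recombinant eicosanoid oxido-reductase in 0.1 M Tris–HCl pH 9.0 with 1 mM NAD⁺, 37 °C, 25 min, while NADH formation was monitored. Initial velocity was taken by linear regression over the linear phase of conversion. Values are means ± SEM, n = 3.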

Mus musculus = test: Antiinflammatory activity against FVB mouse assessed as inhibition of zymosan-induced neutrophil infiltration at 15 ug/kg, iv relative to control; type: functional
Procedure, shortened: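 Male FVB mice, 6–8 weeks old, given 15 μg kg⁻¹ by intravenous bolus into the tail vein in 100 μL sterile saline, then an intraperitoneal injection of zymosan A (1 mg/1 mL). Peritoneal lavage was collected at 2 h, and total leukocytes, PMNs and monocytes were counted. PMN inhibition is relative to zymosan A plus saline vehicle. Values are means ± SEM, n = 5–10.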

Stability [1]	SMILES	inhibition in vivo at 0.015 mg/kg (Mus musculus)
0.04 µM/min	CCCCCC/C=C/c1ccccc1/C=C/[C@@H](O)[C@@H](O)CCCC(=O)OC	23.9%
0.09 µM/min	CCCCCC(O)c1ccccc1/C=C/[C@@H](O)[C@@H](O)CCCC(=O)OC (mixture of isomers)	22.3%
0.21 µM/min	CCCCC[C@@H](O)/C=C/C=C\C=C\C=C\[C@@H](O)[C@@H](O)CCCC(=O)O	
0.45 µM/min	CCCCC[C@@H](O)/C=C/c1cccc(/C=C/[C@@H](O)[C@@H](O)CCCC(=O)OC)c1	32%
0.14 µM/min	CCCCC[C@@H](O)/C=C/C=C/c1ccccc1/C=C/[C@@H](O)[C@@H](O)CCCC(=O)OC	17.3%
2.42 µM/min	CCCCC[C@H](O)/C=C/C=C\C=C\C=C\[C@@H](O)[C@@H](O)CCCC(=O)O [LIPOXIN A4]	
	COC(=O)CCC[C@H](O)[C@H](O)/C=C/C=C/C=C\C=C\[C@H](O)COc1ccc(F)cc1	40.5%
0.19 µM/min	CCCCC[C@@H](O)/C=C/c1ccccc1/C=C/[C@@H](O)[C@@H](O)CCCC(=O)OC	32.2%
